Assay results gathered from unrelated publications.
Protocols differ between the studies behind these lines.
Target: NUAK family SNF1-like kinase 1 (NUAK1, Homo sapiens, UniProt O60285)
One construct used (O60285 1-661): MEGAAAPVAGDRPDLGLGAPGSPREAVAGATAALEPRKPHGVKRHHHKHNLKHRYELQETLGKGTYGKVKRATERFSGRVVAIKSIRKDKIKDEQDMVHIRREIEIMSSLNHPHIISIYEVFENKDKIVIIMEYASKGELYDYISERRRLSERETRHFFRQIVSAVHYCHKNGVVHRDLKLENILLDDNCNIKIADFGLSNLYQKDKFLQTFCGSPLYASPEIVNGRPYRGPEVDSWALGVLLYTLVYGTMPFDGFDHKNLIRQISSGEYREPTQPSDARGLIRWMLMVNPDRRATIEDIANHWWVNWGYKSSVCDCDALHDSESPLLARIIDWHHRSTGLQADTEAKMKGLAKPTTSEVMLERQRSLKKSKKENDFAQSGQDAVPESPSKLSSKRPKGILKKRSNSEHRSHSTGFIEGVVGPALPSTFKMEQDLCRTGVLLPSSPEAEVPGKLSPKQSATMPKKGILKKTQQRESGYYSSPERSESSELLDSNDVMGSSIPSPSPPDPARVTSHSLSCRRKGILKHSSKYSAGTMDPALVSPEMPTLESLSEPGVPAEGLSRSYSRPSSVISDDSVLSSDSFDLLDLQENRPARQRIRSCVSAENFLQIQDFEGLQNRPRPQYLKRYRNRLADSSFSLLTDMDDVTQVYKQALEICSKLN

`CC(C)(C)c1cc(C=C(C#N)C#N)cc(Br)c1O` gave a remaining activity of 95.4% (enzyme activity; inhibitor; 0.5 µM).
With `Cn1cncc1[C@](O)(COc1ccc(C#N)cc1-c1ccc(OC(F)(F)F)cc1)c1ccc(C#N)cc1` the remaining binding was 81% (cell-free assay; competition with immobilised ligand; 1 µM).
`Nc1ncc(-c2nc(N3CCOCC3)nc(N3CCOCC3)n2)c(C(F)F)n1` has a remaining binding of 94% (binding; competition with immobilised ligand; 10 µM).
`Cn1cc(-c2cc(F)cc(N3CCn4c(cc5c4CCCC5)C3=O)c2CO)cc(Nc2ccc(N3CCN(C4COC4)CC3)cn2)c1=O` gave an inhibition of 17% (enzyme activity; inhibitor; 0.1 µM).
For `C#Cc1n[nH]c2c(-c3cn([C@@H](C)c4ccccn4)c(=O)[nH]c3=O)cc(F)cc12`, the inhibition was 3.3% (enzyme activity; inhibitor; 0.1 µM).
`Cc1nn(C)cc1-c1nc2c(N3CCN(Cc4ccc(Cl)cc4)CC3)c(Cl)cnc2[nH]1` has a remaining binding of 9.6% (binding; competition with immobilised ligand; 1 µM).
The remaining binding of `N#CC1(c2ccccn2)CCN(Cc2cc(C(=O)O)c(=O)n3ccccc23)CC1` is reported as 98% (cell-free assay; competition with immobilised ligand; 1 µM).
For `C#Cc1n[nH]c2c(-c3cn([C@@H](C)c4ccccc4)c(=O)[nH]c3=O)cc(F)cc12`, the inhibition was 0.4% (enzyme activity; inhibitor; 0.1 µM).
The inhibition of `Cn1cc(-c2cccc(N3CCc4c(sc5c4CC(C)(C)C5)C3=O)c2CO)cc(Nc2ccncn2)c1=O` is reported as 14% (enzyme activity; inhibitor; 1 µM).
The remaining signal of `O=c1[nH]c2ccccc2n1C1CCN(Cc2ccc(-c3[nH]c4cc5ncnc5cc4nc3-c3ccccc3)cc2)CC1` is reported as 103% (cell-free assay; 0.5 µM).
`COc1ncccc1-c1cnn2ccc(N3CCN(C(=O)OC(C)C)CC3)nc12` gave a remaining binding of 65% (binding; competition with immobilised ligand; 1 µM).
